In ChEMBL document CHEMBL1629492 (Eur J Med Chem, 2010):

Key:
[1] = organism: Rattus norvegicus; experiment: Selectivity ratio of EC50 for alpha1D adrenoceptor in Wistar rat thoracic aorta to EC50 for Alpha-1B adrenoceptor in Wistar rat spleen; assay type: tissue-based
[2] = biological target: T1, Alpha-1A adrenergic receptor (Homo sapiens, UniProt P35348); experiment: Displacement of [3H]prazosin from human alpha1A adrenoceptor expressed in CHO cells; assay type: cell-based
T1 sequence (P35348 whole entry): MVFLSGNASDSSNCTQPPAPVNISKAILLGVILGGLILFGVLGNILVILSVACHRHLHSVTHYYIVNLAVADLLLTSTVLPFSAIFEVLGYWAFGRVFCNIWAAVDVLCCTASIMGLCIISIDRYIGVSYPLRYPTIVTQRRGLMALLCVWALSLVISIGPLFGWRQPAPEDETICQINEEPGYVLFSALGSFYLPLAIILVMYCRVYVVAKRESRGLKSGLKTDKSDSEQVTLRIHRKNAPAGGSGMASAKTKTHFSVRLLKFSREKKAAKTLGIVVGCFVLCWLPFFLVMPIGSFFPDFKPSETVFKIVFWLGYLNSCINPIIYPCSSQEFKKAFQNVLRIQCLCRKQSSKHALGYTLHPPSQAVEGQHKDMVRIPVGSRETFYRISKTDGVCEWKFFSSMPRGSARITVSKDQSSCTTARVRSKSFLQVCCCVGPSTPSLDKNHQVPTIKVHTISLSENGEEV
How it was run: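 Membranes ([…], as printed) from CHO cells stably expressing the cloned human α1a subtype were incubated with 0.1–0.4 nM [³H]prazosin and competitor (1 pM up to the top concentration) in 50 mM Tris-HCl, pH 7.4, for 30 min at 25 °C. Non-specific binding was defined with phentolamine, and incubations ended by rapid filtration. IC50 was converted to Ki by Cheng–Prusoff. Reported as pKi from 2–3 triplicate experiments.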

[3] = organism: Rattus norvegicus; experiment: Selectivity ratio of Ki for alpha1A adrenoceptor in Wistar rat vas deferens to Ki for Alpha-1B adrenoceptor in Wistar rat spleen; assay type: tissue-based
[4] = organism: Rattus norvegicus; experiment: Selectivity ratio of Ki for alpha1D adrenoceptor in Wistar rat thoracic aorta to Ki for Alpha-1B adrenoceptor in Wistar rat spleen; assay type: tissue-based
[5] = biological target: T2, Alpha-1A adrenergic receptor (Rattus norvegicus, UniProt P43140); experiment: Antagonist activity at alpha1A adrenoceptor in Wistar rat vas deferens assessed as noradrenaline induced contractions after 30 mins; assay type: functional, tissue-based; settings: read-out: pA2 (converted)
T2 sequence (P43140 whole entry): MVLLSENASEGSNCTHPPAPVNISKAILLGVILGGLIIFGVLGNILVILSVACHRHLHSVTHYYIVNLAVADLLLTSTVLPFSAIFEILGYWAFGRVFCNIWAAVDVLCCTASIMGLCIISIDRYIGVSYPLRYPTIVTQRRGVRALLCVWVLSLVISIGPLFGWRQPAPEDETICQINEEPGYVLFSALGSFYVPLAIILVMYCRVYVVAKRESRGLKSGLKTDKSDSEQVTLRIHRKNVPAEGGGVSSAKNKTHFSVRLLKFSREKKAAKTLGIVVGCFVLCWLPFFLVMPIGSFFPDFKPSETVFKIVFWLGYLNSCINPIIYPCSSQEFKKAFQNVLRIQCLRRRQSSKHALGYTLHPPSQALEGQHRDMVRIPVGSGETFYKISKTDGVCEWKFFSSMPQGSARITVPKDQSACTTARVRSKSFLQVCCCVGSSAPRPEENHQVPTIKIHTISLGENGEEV
How it was run: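 Prostatic portions (2 cm) of vas deferens from male Wistar rats (275–300 g) were held under 0.35 g tension in Tyrode solution at 37 °C with cocaine present. Tissues were equilibrated 45 min, primed twice with noradrenaline, then given a cumulative isotonic noradrenaline curve.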

[6] = organism: Rattus norvegicus; experiment: Selectivity ratio of Ki for alpha1A adrenoceptor in Wistar rat vas deferens to Ki for Alpha-1D adrenoceptor in Wistar rat thoracic aorta; assay type: tissue-based
[7] = organism: Rattus norvegicus; experiment: Selectivity ratio of Ki for alpha1A adrenoceptor in Wistar rat vas deferens to EC50 for Alpha-1D adrenoceptor in Wistar rat thoracic aorta; assay type: tissue-based
[8] = biological target: T3, Alpha-1B adrenergic receptor (Rattus norvegicus) (UniProt P15823); experiment: Antagonist activity at Alpha-1B adrenoceptor in Wistar rat spleen assessed as phenylephrine induced contractions after 30 mins; assay type: functional, tissue-based
T3 sequence (whole entry): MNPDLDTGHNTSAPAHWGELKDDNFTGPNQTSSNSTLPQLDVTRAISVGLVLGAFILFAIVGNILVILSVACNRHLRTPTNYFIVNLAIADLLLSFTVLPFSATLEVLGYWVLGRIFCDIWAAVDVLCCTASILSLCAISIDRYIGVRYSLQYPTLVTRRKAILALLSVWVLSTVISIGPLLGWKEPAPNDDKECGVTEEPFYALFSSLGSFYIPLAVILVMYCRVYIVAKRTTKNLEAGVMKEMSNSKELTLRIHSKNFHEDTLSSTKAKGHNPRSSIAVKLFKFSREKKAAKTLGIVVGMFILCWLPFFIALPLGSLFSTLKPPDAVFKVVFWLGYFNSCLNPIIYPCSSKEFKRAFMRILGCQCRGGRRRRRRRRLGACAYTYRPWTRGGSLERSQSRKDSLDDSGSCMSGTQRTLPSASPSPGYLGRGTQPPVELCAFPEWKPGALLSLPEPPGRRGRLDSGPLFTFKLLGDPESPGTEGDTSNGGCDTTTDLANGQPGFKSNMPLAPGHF
How it was run: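 Spleen strips from male Wistar rats (275–300 g) were set up in a 20 mL bath of physiological salt solution (pH 7.4, 37 °C, 95% O2/5% CO2) under 1 g tension and equilibrated 2 h. Two cumulative phenylephrine curves were run, each followed by 30 min washing, then 30 min incubation with vehicle or antagonist before a third curve. Values are Schild pA2, or pKB where slopes were nonparallel; 4–6 experiments.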

`COc1ccc(C[C@@H](C)NCCOc2ccccc2OCC(F)(F)F)cc1S(N)(=O)=O` gave a Selectivity ratio [1] of 1, a Ki [2] of 0.603 nM and a Selectivity ratio [3] of 4. It also gave a Selectivity ratio [4] of 1, a Kb [5] of 0.263 nM and a Selectivity ratio [6] of 4. It also gave a Selectivity ratio [7] of 4.
Work on `COc1ccc(C[C@@H](C)NCCOc2ccccc2OC(C)C)cc1S(N)(=O)=O` yielded a Selectivity ratio [1] of 3, a Ki [2] of 0.339 nM and a Selectivity ratio [3] of 7. For the same molecule, the Selectivity ratio [4] was 3, the Selectivity ratio [6] was 2 and the Selectivity ratio [7] was 2. It also gave a pKb [8] of 8.81.
`COc1ccc(C[C@@H](C)NC[C@H]2Oc3ccccc3O[C@H]2C)cc1S(N)(=O)=O` showed a Selectivity ratio [1] of 0.5, a Ki [2] of 19.1 nM and a Selectivity ratio [3] of 1. For the same molecule, the Selectivity ratio [4] was 0.5, the Kb [5] was 30.2 nM and the Selectivity ratio [6] was 2. The Selectivity ratio [7] was 2.
Molecule `COc1ccc(C[C@@H](C)NC[C@@H]2Oc3ccccc3O[C@@H]2C)cc1S(N)(=O)=O` has a Selectivity ratio [1] of 0.8, a Ki [2] of 11.5 nM and a Selectivity ratio [3] of 1. For the same molecule, the Selectivity ratio [4] was 0.8, the Kb [5] was 16.2 nM and the Selectivity ratio [6] was 1. The Selectivity ratio [7] was 1 and the pKb [8] was 7.76.
`COc1ccc(C[C@@H](C)NCCOc2ccccc2OCc2ccccc2)cc1S(N)(=O)=O` gave a Selectivity ratio [1] of 4, a Ki [2] of 0.347 nM and a Selectivity ratio [3] of 12. The Selectivity ratio [4] was 4, the Selectivity ratio [6] was 3 and the Selectivity ratio [7] was 3. For the same molecule, the pKb [8] was 8.57.
